Source: PMC2764298 (Biochemical and biophysical research communications, 2009)

Assays:
[1] = target: T1, P-gp (Homo sapiens, UniProt P08183); assay: rhodamine 123 accumulation assay by flow cytometry in MCF-7/DX1 cells; assay type: cell-based
Procedure, shortened: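 P-gp-overexpressing MCF-7/DX1 breast adenocarcinoma cells, maintained with 1 µM doxorubicin. 125,000 cells in suspension loaded with 0.5 µg/mL (1.3 µM) rhodamine 123, alone or with test compound, 30–40 min, 37°C. Pelleted, then re-incubated 30–40 min, 37°C in fresh medium with test compound or 1 µM GF120918. Resuspended in ice-cold PBS pH 7.4; 488 nm laser, 530 band-pass (FL1), 10,000 cells/point. IC50 fitted from concentration series.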

[2] = target: T1, P-gp; assay: [3H]daunomycin radioactive substrate accumulation assay in MCF-7/DX1 cells; assay type: cell-based; conditions: read-out: IC50, cellular accumulation of [3H]daunomycin, [3H]daunomycin 0.25 µCi/mL, scintillation counting
[3] = target: P-gp ATPase activity (Homo sapiens, UniProt P08183); assay: P-gp ATPase assay, crude High Five insect cell membranes; assay type: biochemical; conditions: Pi release
P-gp ATPase activity, sequence (P08183 whole entry): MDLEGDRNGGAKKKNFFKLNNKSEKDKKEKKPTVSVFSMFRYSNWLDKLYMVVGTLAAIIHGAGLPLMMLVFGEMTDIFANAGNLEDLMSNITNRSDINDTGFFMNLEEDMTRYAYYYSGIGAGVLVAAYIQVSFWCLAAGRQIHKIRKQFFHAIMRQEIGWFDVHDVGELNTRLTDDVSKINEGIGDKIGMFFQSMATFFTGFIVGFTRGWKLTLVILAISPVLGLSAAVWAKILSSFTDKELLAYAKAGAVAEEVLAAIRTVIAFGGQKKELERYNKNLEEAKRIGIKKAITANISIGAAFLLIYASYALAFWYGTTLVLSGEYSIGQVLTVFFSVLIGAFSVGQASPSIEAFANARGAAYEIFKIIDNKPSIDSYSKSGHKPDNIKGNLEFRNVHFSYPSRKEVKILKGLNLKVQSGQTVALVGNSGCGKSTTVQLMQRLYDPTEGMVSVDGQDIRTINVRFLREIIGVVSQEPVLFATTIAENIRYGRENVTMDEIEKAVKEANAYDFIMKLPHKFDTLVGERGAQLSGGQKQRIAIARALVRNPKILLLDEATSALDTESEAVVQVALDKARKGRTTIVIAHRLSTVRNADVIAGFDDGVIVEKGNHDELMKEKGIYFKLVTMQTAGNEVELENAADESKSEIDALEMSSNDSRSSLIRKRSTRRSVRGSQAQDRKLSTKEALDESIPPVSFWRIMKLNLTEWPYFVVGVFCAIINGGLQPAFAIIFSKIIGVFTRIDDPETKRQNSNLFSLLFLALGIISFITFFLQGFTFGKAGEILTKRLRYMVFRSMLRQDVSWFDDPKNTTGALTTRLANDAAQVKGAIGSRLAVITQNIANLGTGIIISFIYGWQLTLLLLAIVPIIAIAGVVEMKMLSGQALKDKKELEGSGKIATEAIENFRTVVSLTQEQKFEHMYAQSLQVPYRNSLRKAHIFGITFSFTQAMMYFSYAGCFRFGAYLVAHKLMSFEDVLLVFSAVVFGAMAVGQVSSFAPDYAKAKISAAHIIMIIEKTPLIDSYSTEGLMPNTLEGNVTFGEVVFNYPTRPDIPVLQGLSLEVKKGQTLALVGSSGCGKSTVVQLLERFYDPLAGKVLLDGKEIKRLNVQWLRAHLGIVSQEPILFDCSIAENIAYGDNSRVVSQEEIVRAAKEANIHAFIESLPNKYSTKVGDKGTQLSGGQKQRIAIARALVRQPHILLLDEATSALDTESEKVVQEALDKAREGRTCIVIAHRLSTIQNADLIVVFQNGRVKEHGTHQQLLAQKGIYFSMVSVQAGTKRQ

T1 sequence (P08183 whole entry): as above

| Structure (SMILES) | IC50 [1] [nM] | IC50 [2] [nM] | effect on P-gp ATPase activity at low concentrations ([3]; Gal-2 < 1 µM) | effect on P-gp ATPase activity at higher concentrations ([3]; Gal-2 > 5 µM) | more active than the known P-gp inhibitor GF120918 (rhodamine 123 accumulation) ([1]; MCF-7/DX1 cells, both at 1 µM) |
| --- | --- | --- | --- | --- | --- |
| COc1ccc2c3c1O[C@H]1C[C@@H](O)C=C[C@@]31CCN(C)C2 [galantamine, reference compound] | > 100000 | – | – | – | – |
| COc1ccc2c3c1O[C@H]1C[C@@H](OC(=O)CCCCCCCCC(=O)O[C@H]4C=C[C@@]56CCN(C)Cc7ccc(OC)c(c75)O[C@H]6C4)C=C[C@@]31CCN(C)C2 [Gal-2] | – | 2000 ± 400 | stimulated ATPase activity | ATPase stimulation was found to decrease in a concentration-dependent manner | approximately 20% |
